Assay results: ChEMBL document CHEMBL1649115, “Enhanced susceptibility to antifungal oligopeptides in yeast strains overexpressing ABC multidrug efflux pumps” (Antimicrob Agents Chemother, 2008)
≈ marks a conversion by molar mass, not a printed value. Residues, ends and D or L forms follow the SMILES beside them. *: point of attachment. Ethyl(2-NH2) = NCC*

Tests used:
Saccharomyces cerevisiae [1] = assay: Antifungal activity against wild type Saccharomyces cerevisiae ATCC 9763 in YNPG-proline medium after 24 hrs by microdilution method; assay type: functional; conditions: ATCC 9763, 24 h
Saccharomyces cerevisiae [2] = assay: Antifungal activity against Saccharomyces cerevisiae AD12345678 in YNPG-proline medium after 24 hrs by microdilution method; assay type: functional; conditions: AD12345678, 24 h
Saccharomyces cerevisiae [3] = assay: Antifungal activity against Saccharomyces cerevisiae ADCDR1 expressing Candida albicans CDR1 efflux pump in YNPG-proline medium after 24 hrs by microdilution method; assay type: functional; conditions: ADCDR1, 24 h
Saccharomyces cerevisiae [4] = assay: Antifungal activity against Saccharomyces cerevisiae ADCDR2 expressing Candida albicans CDR2 efflux pump in YNPG-proline medium after 24 hrs by microdilution method; assay type: functional; conditions: ADCDR2, 24 h
Saccharomyces cerevisiae [5] = assay: Antifungal activity against Saccharomyces cerevisiae ADMDR1 expressing Candida albicans MDR1 efflux pump in YNPG-proline medium after 24 hrs by microdilution method; assay type: functional; conditions: ADMDR1, 24 h
Candida albicans [6] = assay: Antifungal activity against wild type Candida albicans 10261 in RPMI-1640 buffered medium after 24 hrs by microdilution method; assay type: functional
Outline: (§1)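 C. albicans cells were grown in 2% glucose, 1% yeast extract, 1% Bacto peptone medium before testing. […] CARE-2 fingerprinting confirmed that each pair is a single strain.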

Candida albicans [7] = assay: Antifungal activity against fluconazole sensitive Candida albicans isolate Gu4 in RPMI-1640 buffered medium after 24 hrs by microdilution method; assay type: functional; outline: as §1
Candida albicans [8] = assay: Antifungal activity against fluconazole resistant Candida albicans isolate Gu5 overexpressing CDR1 and CDR2 in RPMI-1640 buffered medium after 24 hrs by microdilution method; assay type: functional; conditions: isolate Gu5, 24 h
Outline: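 C. albicans cells were grown in 2% glucose, 1% yeast extract, 1% Bacto peptone medium before testing. CARE-2 fingerprinting confirmed that each pair is a single strain.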

Candida albicans [9] = assay: Antifungal activity against fluconazole sensitive Candida albicans isolate B3 in RPMI-1640 buffered medium after 24 hrs by microdilution method; assay type: functional; outline: as §1
Candida albicans [10] = assay: Antifungal activity against fluconazole resistant Candida albicans isolate B4 overexpressing MDR1 in RPMI-1640 buffered medium after 24 hrs by microdilution method; assay type: functional; outline: as §1
Candida albicans [11] = assay: Prodrug stability in wild type Candida albicans 10261 assessed as compound cleavage rate measured per mg of protein; assay type: ADME, organism-based; conditions: in vivo
Candida albicans [12] = assay: Prodrug stability in fluconazole sensitive Candida albicans isolate Gu4 assessed as compound cleavage rate measured per mg of protein; assay type: ADME, organism-based; conditions: in vivo
Outline: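 Oligopeptides were incubated with cell extracts of the yeast cells, and their hydrolytic enzymes cleaved them. The amino acids released were quantified by the Cd-ninhydrin method.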

Candida albicans [13] = assay: Prodrug stability in fluconazole sensitive Candida albicans isolate B3 assessed as compound cleavage rate measured per mg of protein; assay type: ADME, organism-based; conditions: in vivo
Saccharomyces cerevisiae [14] = assay: Drug uptake in Saccharomyces cerevisiae AD12345678 at 200 uM pretreated for 10 mins measured after 60 mins by fluorescamine staining; assay type: ADME, organism-based; conditions: in vivo, 1 h
Saccharomyces cerevisiae [15] = assay: Drug uptake in Saccharomyces cerevisiae ADCDR1 expressing Candida albicans CDR1 efflux pump at 200 uM pretreated for 10 mins measured after 60 mins by fluorescamine staining; assay type: ADME, organism-based; conditions: in vivo, 1 h
Saccharomyces cerevisiae [16] = assay: Drug uptake in Saccharomyces cerevisiae ADCDR2 expressing Candida albicans CDR2 efflux pump at 200 uM pretreated for 10 mins measured after 60 mins by fluorescamine staining; assay type: ADME, organism-based; conditions: in vivo, 1 h
Saccharomyces cerevisiae [17] = assay: Drug uptake in Saccharomyces cerevisiae ADMDR1 expressing Candida albicans MDR1 efflux pump at 200 uM pretreated for 10 mins measured after 60 mins by fluorescamine staining; assay type: ADME, organism-based; conditions: in vivo, 1 h
Saccharomyces cerevisiae [18] = assay: Prodrug stability in wild type Saccharomyces cerevisiae ATCC 9763 assessed as compound cleavage rate measured per mg of protein; assay type: ADME, organism-based; conditions: in vivo
Saccharomyces cerevisiae [19] = assay: Prodrug stability in Saccharomyces cerevisiae AD12345678 assessed as compound cleavage rate measured per mg of protein; assay type: ADME, organism-based; conditions: in vivo
Saccharomyces cerevisiae [20] = assay: Prodrug stability in Saccharomyces cerevisiae ADCDR1 expressing Candida albicans CDR1 efflux pump assessed as compound cleavage rate measured per mg of protein; assay type: ADME, organism-based; conditions: in vivo
Saccharomyces cerevisiae [21] = assay: Prodrug stability in Saccharomyces cerevisiae ADCDR2 expressing Candida albicans CDR2 efflux pump assessed as compound cleavage rate measured per mg of protein; assay type: ADME, organism-based; conditions: in vivo
Saccharomyces cerevisiae [22] = assay: Prodrug stability in Saccharomyces cerevisiae ADMDR1 expressing Candida albicans MDR1 efflux pump assessed as compound cleavage rate measured per mg of protein; assay type: ADME, organism-based; conditions: in vivo
[23] = Candida albicans, 10261, 24 h, read-out: MIC
[24] = Candida albicans, isolate Gu4, 24 h, read-out: MIC
[25] = Candida albicans, isolate B3, 24 h, read-out: MIC
[26] = Candida albicans, isolate B4, 24 h, read-out: MIC

| Structure (SMILES) | MIC (Saccharomyces cerevisiae [1]) [µg/mL] | MIC (Saccharomyces cerevisiae [2]) [µg/mL] | MIC (Saccharomyces cerevisiae [3]) [µg/mL] | MIC (Saccharomyces cerevisiae [4]) [µg/mL] | MIC (Saccharomyces cerevisiae [5]) [µg/mL] | MIC (Candida albicans [6]; [23]) [µg/mL] | MIC (Candida albicans [7]; [24]) [µg/mL] | MIC (Candida albicans [8]) [µg/mL] | MIC (Candida albicans [9]; [25]) [µg/mL] | MIC (Candida albicans [10]; [26]) [µg/mL] | Stability (Candida albicans [11]) [nmol/min] | Stability (Candida albicans [12]) [nmol/min] | Stability (Candida albicans [13]) [nmol/min] | Drug uptake (Saccharomyces cerevisiae [14]) [nmol/min/mg] | Drug uptake (Saccharomyces cerevisiae [15]) [nmol/min/mg] | Drug uptake (Saccharomyces cerevisiae [16]) [nmol/min/mg] | Drug uptake (Saccharomyces cerevisiae [17]) [nmol/min/mg] | Stability (Saccharomyces cerevisiae [18]) [nmol/min] | Stability (Saccharomyces cerevisiae [19]) [nmol/min] | Stability (Saccharomyces cerevisiae [20]) [nmol/min] | other results |
| --- | --- | --- | --- | --- | --- | --- | --- | --- | --- | --- | --- | --- | --- | --- | --- | --- | --- | --- | --- | --- | --- |
| C[C@H](NC(=O)[C@H](Cc1cnc[nH]1)NC(=O)[C@H](CO)NC(=O)[C@@H](N)CC(=O)O)C(=O)N[C@@H](CCCCN)C(=O)N[C@@H](CCCNC(=N)N)C(=O)N[C@@H](Cc1cnc[nH]1)C(=O)N[C@@H](Cc1cnc[nH]1)C(=O)NCC(=O)N[C@@H](Cc1ccc(O)cc1)C(=O)N[C@@H](CCCCN)C(=O)N[C@@H](CCCNC(=N)N)C(=O)N[C@@H](CCCCN)C(=O)N[C@@H](Cc1ccccc1)C(=O)N[C@@H](Cc1cnc[nH]1)C(=O)N[C@@H](CCC(=O)O)C(=O)N[C@@H](CCCCN)C(=O)N[C@@H](Cc1cnc[nH]1)C(=O)N[C@@H](Cc1cnc[nH]1)C(=O)N[C@@H](CO)C(=O)N[C@@H](Cc1cnc[nH]1)C(=O)N[C@@H](CCCNC(=N)N)C(=O)NCC(=O)N[C@@H](Cc1ccc(O)cc1)C(=O)O [HISTATIN 5] | 128 (≈ 42.2 µM) | 128 (≈ 42.2 µM) | 128 (≈ 42.2 µM) | 128 (≈ 42.2 µM) | 128 (≈ 42.2 µM) | 32 (≈ 10.5 µM) | 32 (≈ 10.5 µM) | 32 (≈ 10.5 µM) | 32 (≈ 10.5 µM) | 32 (≈ 10.5 µM) | 0.3 | 0.3 | 0.3 | – | – | – | – | – | – | – | – |
| CC(C)C[C@H](NC(=O)[C@@H](N)COCCN)C(=O)NCC(=O)O | 8 (≈ 25.1 µM) | 4 (≈ 12.6 µM) | 1 (≈ 3.14 µM) | 1 (≈ 3.14 µM) | 4 (≈ 12.6 µM) | 128 (≈ 402 µM) | 256 (≈ 804 µM) | 16 (≈ 50.3 µM) | 64 (≈ 201 µM) | 32 (≈ 101 µM) | – | – | – | – | – | – | – | – | – | – | – |
| CCC[C@H](NC(=O)[C@@H](N)CCCCN)C(=O)N[C@@H](CNC(=O)/C=C/C(=O)OC)C(=O)O [listing 1 of 2 here] | 32 (≈ 72.2 µM) | 32 (≈ 72.2 µM) | 4 (≈ 9.02 µM) | 8 (≈ 18 µM) | 32 (≈ 72.2 µM) | 8 (≈ 18 µM) | 4 (≈ 9.02 µM) | 1 (≈ 2.25 µM) | 8 (≈ 18 µM) | 8 (≈ 18 µM) | – | – | – | – | – | – | – | – | – | – | – |
| C[C@H](N)C(=O)O [ALANINE] | – | – | – | – | – | – | – | – | – | – | – | – | – | 3.51 | 4.16 | 4.35 | 3.33 | – | – | – | – |
| CCC[C@H](N)C(=O)N[C@@H](CNC(=O)/C=C/C(=O)OC)C(=O)O | 4 (≈ 12.7 µM) | 4 (≈ 12.7 µM) | 0.5 (≈ 1.59 µM) | 1 (≈ 3.17 µM) | 4 (≈ 12.7 µM) | 2 (≈ 6.34 µM) | 2 (≈ 6.34 µM) | 0.125 (≈ 0.396 µM) | 4 (≈ 12.7 µM) | 4 (≈ 12.7 µM) | 20 | 20 | 20 | 0.96 | 1.86 | 1.56 | 1.02 | 14 | 14 | 14 | Stability (Saccharomyces cerevisiae [21]): 14 nmol/min; Stability (Saccharomyces cerevisiae [22]): 14 nmol/min |
| CCC[C@H](NC(=O)[C@@H](N)CCCCN)C(=O)N[C@@H](CNC(=O)/C=C/C(=O)OC)C(=O)O [listing 2 of 2 here] | – | – | – | – | – | – | – | – | – | – | 20 | 20 | 20 | 0.79 | 1.61 | 1.18 | 0.81 | 14 | 14 | 14 | Stability (Saccharomyces cerevisiae [21]): 14 nmol/min; Stability (Saccharomyces cerevisiae [22]): 14 nmol/min |
| CC(C)C[C@H](NC(=O)[C@H](CC(C)C)NC(=O)[C@H](CC(C)C)NC(=O)[C@@H](N)COCCN)C(=O)NCC(=O)O (H-S(Ethyl(2-NH2))LLLG-OH) [listing 1 of 2 here] | – | – | – | – | – | – | – | – | – | – | 20 | 20 | 20 | 0.31 | 0.49 | 0.51 | 0.28 | 14 | 14 | 14 | Stability (Saccharomyces cerevisiae [21]): 14 nmol/min; Stability (Saccharomyces cerevisiae [22]): 14 nmol/min |
| OC(Cn1cncn1)(Cn1cncn1)c1ccc(F)cc1F [FLUCONAZOLE] | 2 (≈ 6.53 µM) | 1 (≈ 3.27 µM) | 32 (≈ 104 µM) | 16 (≈ 52.2 µM) | 32 (≈ 104 µM) | 4 (≈ 13.1 µM) | 8 (≈ 26.1 µM) | – | 4 (≈ 13.1 µM) | 64 (≈ 209 µM) | – | – | – | – | – | – | – | – | – | – | MIC (Candida albicans [6]): 4 µg/mL (≈ 13.1 µM); MIC (Candida albicans [7]): 8 µg/mL (≈ 26.1 µM); MIC (Candida albicans [9]): 4 µg/mL (≈ 13.1 µM); MIC (Candida albicans [10]): 64 µg/mL (≈ 209 µM) |
| CC(C)C[C@H](NC(=O)[C@H](CC(C)C)NC(=O)[C@H](CC(C)C)NC(=O)[C@@H](N)COCCN)C(=O)NCC(=O)O (H-S(Ethyl(2-NH2))LLLG-OH) [listing 2 of 2 here] | 256 (≈ 470 µM) | 256 (≈ 470 µM) | 128 (≈ 235 µM) | 128 (≈ 235 µM) | 256 (≈ 470 µM) | – | – | – | – | – | – | – | – | – | – | – | – | – | – | – | – |
| CC(C)C[C@H](NC(=O)[C@H](CC(C)C)NC(=O)[C@@H](N)COCCN)C(=O)NCC(=O)O (H-S(Ethyl(2-NH2))LLG-OH) [listing 1 of 2 here] | 64 (≈ 148 µM) | 64 (≈ 148 µM) | 16 (≈ 37.1 µM) | 32 (≈ 74.2 µM) | 64 (≈ 148 µM) | – | – | – | – | – | – | – | – | – | – | – | – | – | – | – | – |
| C[C@H](N)C(=O)N[C@@H](C)C(=O)N[C@@H](C)C(=O)O | – | – | – | – | – | – | – | – | – | – | – | – | – | 3.15 | 5.3 | 4.74 | 2.91 | – | – | – | – |
| CC(C)C[C@H](NC(=O)[C@H](CC(C)C)NC(=O)[C@@H](N)COCCN)C(=O)NCC(=O)O (H-S(Ethyl(2-NH2))LLG-OH) [listing 2 of 2 here] | – | – | – | – | – | – | – | – | – | – | 20 | 20 | 20 | 0.51 | 0.83 | 0.96 | 0.65 | 14 | 14 | 14 | Stability (Saccharomyces cerevisiae [21]): 14 nmol/min; Stability (Saccharomyces cerevisiae [22]): 14 nmol/min |
